Active and inactive are the calls of the source. The rule behind the calls is not given here.
Assays:
[1] = Downregulation of CDK1 in human MCF7 cells at 50 to 100 nM after 48 hrs by Western blot analysis; type: functional, cell-based
Outline: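 MCF-7 cells were treated 48 h at 50 or 100 nM and lysed in RIPA buffer. Lysate (50 µg per lane) was resolved on 10% SDS-PAGE and transferred to PVDF. Membranes were BSA-blocked, probed with primary antibody for 24 h and detected by chemiluminescence, with β-actin as loading control.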

MCF7 [2] = assay: Induction of apoptosis in human MCF7 cells assessed as chromatin condensation at 50 to 100 nM after 48 hrs by Hoechst 33242-staining based fluorescence microscopic analysis; type: functional, cell-based
Outline: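 MCF-7 cells were seeded at 1×10^5 cells/mL, exposed to compound at 50 or 100 nM, with DMSO vehicle as control. They were fixed in 4% paraformaldehyde for 10 min at 4 °C and stained with Hoechst 33242 (2 µg/mL) for 10 min at room temperature. Nuclear morphology was imaged by fluorescence microscopy in random fields.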

MCF7 [3] = assay: Induction of apoptosis in human MCF7 cells after 48 hrs by Annexin V FITC/propidium iodide-based FACS analysis; type: functional, cell-based
[4] = Cell cycle arrest in human MCF7 cells assessed as reduction in DNA content at G0/G1 phase at 50 to 100 nM after 48 hrs by propidium iodide-staining based FACS analysis; type: functional
Outline: (§1)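 MCF-7 cells were incubated 48 h with compound at 50 or 100 nM; nocodazole 100 nM was the reference. Untreated and treated cells were harvested, washed in PBS, fixed in ice-cold 70% ethanol, stained with propidium iodide and analysed by flow cytometry for cell-cycle phase distribution.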

MCF7 [5] = assay: Induction of apoptosis in human MCF7 cells assessed as early apoptotic cells at 50 nM after 48 hrs by Annexin V FITC/propidium iodide-based FACS analysis (reference value: 2.4 %); type: functional
MCF7 [6] = assay: Induction of apoptosis in human MCF7 cells assessed as necrotic cells at 50 nM after 48 hrs by Annexin V FITC/propidium iodide-based FACS analysis (reference value: 0.4 %); type: functional
[7] = Cell cycle arrest in human MCF7 cells assessed as accumulation at G2/M phase after 48 hrs by propidium iodide-staining based FACS analysis; type: functional; outline: as §1
MCF7 [8] = assay: Induction of apoptosis in human MCF7 cells assessed as viable cells at 50 nM after 48 hrs by Annexin V FITC/propidium iodide-based FACS analysis (reference value: 93.1 %); type: functional; details: MCF7, 48 h, read-out: Activity
[9] = Antiproliferative activity against human MCF7 cells after 48 hrs by SRB assay; type: functional; details: MCF7, 48 h
Outline: (§2)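 SRB assay in ATCC-sourced cells grown in DMEM with 10% FBS and penicillin/streptomycin at 37 °C, 5% CO2. Cells were plated at densities set by doubling time and incubated 24 h before dosing. Compounds (DMSO 10 mM stock diluted in medium) were tested at 0.01, 0.1, 1, 10 and 100 µM with 48 h continuous exposure. Cells were fixed in cold 10% TCA and stained with 0.057% SRB; OD was read at 510 nm. GI50 was derived from time-zero, control and test absorbances and reported as the mean of three independent experiments.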

[10] = Antiproliferative activity against human MIAPaCa2 cells after 48 hrs by SRB assay; type: functional; details: MIA PaCa-2, 48 h; outline: as §2
MCF7 [11] = assay: Induction of apoptosis in human MCF7 cells assessed as early apoptotic cells at 100 nM after 48 hrs by Annexin V FITC/propidium iodide-based FACS analysis (reference value: 2.4 %); type: functional
MCF7 [12] = assay: Induction of apoptosis in human MCF7 cells assessed as late apoptotic cells at 50 nM after 48 hrs by Annexin V FITC/propidium iodide-based FACS analysis (reference value: 4.2 %); type: functional
MCF7 [13] = assay: Induction of apoptosis in human MCF7 cells assessed as necrotic cells at 100 nM after 48 hrs by Annexin V FITC/propidium iodide-based FACS analysis (reference value: 0.4 %); type: functional
MCF7 [14] = assay: Induction of apoptosis in human MCF7 cells assessed as intracellular ROS generation at 100 nM after 48 hrs by carboxy-DCFDA staining based fluorescence microscopic analysis; type: functional, cell-based
Outline: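 MCF-7 cells were plated at 1×10^5 cells/mL, adhered overnight and treated at 50 or 100 nM. Methods and legend state 24 h treatment; the results text states 48 h. Cells were PBS-washed, fixed in 4% paraformaldehyde and exposed to carboxy-DCFDA for 30 min in the dark at room temperature. DCF fluorescence was assessed by fluorescence microscopy.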

[15] = Antiproliferative activity against human HeLa cells after 48 hrs by SRB assay; type: functional; outline: as §2
MCF7 [16] = assay: Induction of apoptosis in human MCF7 cells assessed as viable cells at 100 nM after 48 hrs by Annexin V FITC/propidium iodide-based FACS analysis (reference value: 93.1 %); type: functional; details: MCF7, 48 h, read-out: Activity
MCF7 [17] = assay: Induction of apoptosis in human MCF7 cells assessed as late apoptotic cells at 100 nM after 48 hrs by Annexin V FITC/propidium iodide-based FACS analysis (reference value: 4.2 %); type: functional
MCF7 [18] = assay: Induction of apoptosis in human MCF7 cells assessed as reduction in mitochondrial membrane potential at 50 to 100 nM after 48 hrs by rhodamine 123-staining based fluorescence microscopic analysis; type: functional, cell-based
Outline: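 MCF-7 cells were plated at 1×10^5 cells/mL and allowed to adhere overnight, then treated at 50 or 100 nM. After PBS washes they were loaded with rhodamine 123 (5 µg/ml) for 30 min in the dark at 37 °C. Loss of green fluorescence was assessed by fluorescence microscopy.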

Row | SMILES | GI50 [9] [nM] | GI50 [10] [nM] | GI50 [15] [nM] | also measured
1 | O=C(NCc1cn(Cc2ccc(Cl)cc2)nn1)c1cn(-c2ccccc2)nc1-c1ccc(F)cc1 | 130 | 280 | 210 | Activity [1]: Active; Activity (MCF7 [2]): Active; Activity (MCF7 [3]): Dose-dependent effect; Activity [4]: Active; Activity (MCF7 [5]): 5.2%; Activity (MCF7 [6]): 0.7%; Activity [7]: Dose-dependent effect; viability at 0.05 µM (MCF7 [8]): 83.8%; Activity (MCF7 [11]): 8.2%; Activity (MCF7 [12]): 10.3%; Activity (MCF7 [13]): 2%; Activity (MCF7 [14]): Active; viability at 0.1 µM (MCF7 [16]): 69.3%; Activity (MCF7 [17]): 20.5%; Activity (MCF7 [18]): Active
2 | COc1ccc(-c2nn(-c3ccccc3)cc2C(=O)NCc2cn(Cc3ccc(C(F)(F)F)cc3)nn2)cc1 | > 100000 | > 100000 | 6200 | –
3 | COc1cc(Cn2cc(CNC(=O)c3cn(-c4ccccc4)nc3-c3ccccc3)nn2)cc(OC)c1OC | > 100000 | 1000 | > 100000 | –
4 | COc1ccc(Cn2cc(CNC(=O)c3cn(-c4ccccc4)nc3-c3ccccc3)nn2)cc1 | > 100000 | 10200 | 6900 | –
5 | COc1ccc(Cn2cc(CNC(=O)c3cn(-c4ccccc4)nc3-c3ccc(Cl)cc3)nn2)cc1 | 8000 | 290 | 1400 | –
6 | COc1cc(Cn2cc(CNC(=O)c3cn(-c4ccccc4)nc3-c3ccc(F)cc3)nn2)cc(OC)c1 | 2500 | 190 | 360 | –
7 | COc1ccc(Cn2cc(CNC(=O)c3cn(-c4ccccc4)nc3-c3ccc(F)cc3)nn2)cc1OC | > 100000 | > 100000 | 200 | –
8 | COc1ccc(-c2nn(-c3ccccc3)cc2C(=O)NCc2cn(Cc3cc(OC)cc(OC)c3)nn2)cc1 | 700 | 5800 | 12400 | –
9 | COc1cc(Cn2cc(CNC(=O)c3cn(-c4ccccc4)nc3-c3ccccc3)nn2)cc(OC)c1 | 2400 | 190 | 12200 | –
10 | COc1ccc(-c2nn(-c3ccccc3)cc2C(=O)NCc2cn(Cc3ccc(OC)c(OC)c3)nn2)cc1 | > 100000 | 16300 | 800 | –
11 | COc1ccc(Cn2cc(CNC(=O)c3cn(-c4ccccc4)nc3-c3ccc(Cl)cc3)nn2)cc1OC | > 100000 | 9400 | 200 | –
12 | COc1ccc(Cn2cc(CNC(=O)c3cn(-c4ccccc4)nc3-c3ccc(OC)cc3)nn2)cc1 | 22900 | 2500 | 450 | –
13 | O=C(NCc1cn(Cc2ccc(F)cc2)nn1)c1cn(-c2ccccc2)nc1-c1ccc(Cl)cc1 | 570 | 1990 | 2800 | –
14 | O=C(NCc1cn(Cc2ccc(F)cc2)nn1)c1cn(-c2ccccc2)nc1-c1ccccc1 | 7000 | 9600 | 1600 | –
15 | O=C(NCc1cn(Cc2ccc(F)cc2)nn1)c1cn(-c2ccccc2)nc1-c1ccc(F)cc1 | 55300 | 14300 | 1200 | –
16 | COc1ccc(Cn2cc(CNC(=O)c3cn(-c4ccccc4)nc3-c3ccc(F)cc3)nn2)cc1 | 650 | 3700 | 870 | –
17 | O=C(NCc1cn(Cc2ccc(C(F)(F)F)cc2)nn1)c1cn(-c2ccccc2)nc1-c1ccc(Cl)cc1 | 4900 | 1100 | 1900 | –
18 | COc1ccc(-c2nn(-c3ccccc3)cc2C(=O)NCc2cn(Cc3cc(OC)c(OC)c(OC)c3)nn2)cc1 | 7600 | 31600 | 1700 | –
19 | COc1cc(Cn2cc(CNC(=O)c3cn(-c4ccccc4)nc3-c3ccc(F)cc3)nn2)cc(OC)c1OC | 4300 | 5200 | 2100 | –
20 | COc1ccc(-c2nn(-c3ccccc3)cc2C(=O)NCc2cn(Cc3ccc(F)cc3)nn2)cc1 | 460 | 24100 | 500 | –
21 | COc1cc(Cn2cc(CNC(=O)c3cn(-c4ccccc4)nc3-c3ccc(Cl)cc3)nn2)cc(OC)c1 | 150 | 340 | 730 | Activity [1]: Active; Activity (MCF7 [2]): Active; Activity (MCF7 [3]): Dose-dependent effect; Activity [4]: Active; Activity (MCF7 [5]): 5.6%; Activity (MCF7 [6]): 0.9%; Activity [7]: Dose-dependent effect; viability at 0.05 µM (MCF7 [8]): 83.2%; Activity (MCF7 [11]): 7.8%; Activity (MCF7 [12]): 10.2%; Activity (MCF7 [13]): 2.2%; Activity (MCF7 [14]): Active; viability at 0.1 µM (MCF7 [16]): 61.4%; Activity (MCF7 [17]): 28.6%; Activity (MCF7 [18]): Active
22 | O=C(NCc1cn(Cc2ccc(Cl)cc2)nn1)c1cn(-c2ccccc2)nc1-c1ccc(Cl)cc1 | 28800 | 410 | 470 | –
23 | COc1cc(Cn2cc(CNC(=O)c3cn(-c4ccccc4)nc3-c3ccc(Cl)cc3)nn2)cc(OC)c1OC | 2500 | 3500 | 100 | –
24 | O=C(NCc1cn(Cc2ccc(C(F)(F)F)cc2)nn1)c1cn(-c2ccccc2)nc1-c1ccc(F)cc1 | 810 | 760 | 250 | –
25 | O=C(NCc1cn(Cc2ccc(C(F)(F)F)cc2)nn1)c1cn(-c2ccccc2)nc1-c1ccccc1 | 840 | 17700 | 1600 | –
26 | COC(=O)Nc1nc2cc(C(=O)c3cccs3)ccc2[nH]1 [NOCODAZOLE] | 940 | 950 | 810 | Activity (MCF7 [3]): Dose-dependent effect; Activity (MCF7 [11]): 7.6%; Activity (MCF7 [13]): 1.6%; viability at 0.1 µM (MCF7 [16]): 70.5%; Activity (MCF7 [17]): 20.3%
27 | O=C(NCc1cn(Cc2ccc(Cl)cc2)nn1)c1cn(-c2ccccc2)nc1-c1ccccc1 | > 100000 | 8700 | 600 | –
28 | COc1ccc(-c2nn(-c3ccccc3)cc2C(=O)NCc2cn(Cc3ccc(Cl)cc3)nn2)cc1 | 2900 | 26300 | 6400 | –
29 | COc1ccc(Cn2cc(CNC(=O)c3cn(-c4ccccc4)nc3-c3ccccc3)nn2)cc1OC | 12600 | 8200 | 10800 | –

From ChEMBL document CHEMBL3865795, “Design, synthesis and biological evaluation of N-((1-benzyl-1H-1,2,3-triazol-4-yl)methyl)-1,3-diphenyl-1H-pyrazole-4-carboxamides as CDK1/Cdc2 inhibitors” (2016)
